Bioassay records (PubChem)
CAL PDZ FP-1 = CAL PDZ peptide-binding inhibitors, primary screen, biochemical, fluorescence polarization, Cer-tagged CAL PDZ, HTS; Golgi-associated PDZ and coiled-coil motif-containing protein (Homo sapiens), Q9HD26; purified CAL PDZ, TMR-peptide fluorescence polarization, 1 h; inhibition, % at 20 µM; 330,000 compounds, 0.02% hits;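 active = highest replicate inhibition of at least 40%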;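 also: plate controls were DMSO neutral control wells for no effect and unlabeled competitor peptide control wells for full effect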
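Material: tagged CAL PDZ protein CerCALP, purified; buffer or medium: sodium phosphate/NaCl buffer pH 7.4 with TCEP, IgG, Thesit; also added: fluorescent TMR peptide probe; schedule: 1 h incubation at room temperature before polarization reading; technique: fluorescence polarization from S- and P-plane intensities, G-factor corrected; control set: unlabelled peptide and DMSO controls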
Rtt109 Vps75 = inhibitors of C. albicans Rtt109/Vps75 HAT, primary screen, biochemical, ThioGlo CoA-SH fluorescence, plate reader. 330,000 compounds, 0.16% hits. inhibition, % at 34.9 µM. AID 540336, 2011. Histone acetyltransferase RTT109 (Candida albicans (strain SC5314 / ATCC MYA-2876)), …. purified Rtt109/Vps75, 4 h;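 active = inhibition of at least 50% in every replicate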
Target sequence (Q5AAJ8 whole entry, looked up): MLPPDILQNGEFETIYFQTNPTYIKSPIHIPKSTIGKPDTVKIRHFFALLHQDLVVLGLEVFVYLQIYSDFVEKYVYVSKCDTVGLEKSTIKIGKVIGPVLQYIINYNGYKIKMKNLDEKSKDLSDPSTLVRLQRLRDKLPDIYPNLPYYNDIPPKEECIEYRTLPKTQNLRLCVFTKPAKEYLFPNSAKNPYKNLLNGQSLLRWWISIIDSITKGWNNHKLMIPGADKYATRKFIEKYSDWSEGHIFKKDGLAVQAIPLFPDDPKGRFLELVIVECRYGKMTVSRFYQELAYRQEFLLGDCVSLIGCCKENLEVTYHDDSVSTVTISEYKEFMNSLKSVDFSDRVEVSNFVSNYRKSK
CAL PDZ FP-2 = untagged CAL PDZ binding inhibitors, primary screen, biochemical, fluorescence polarization, HTS | AID 602252, 2012 | purified CAL PDZ, TMR-peptide fluorescence polarization, 1 h | inhibition, % at 24.9 µM | 300,000 compounds, 0.92% hits;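 active = mean inhibition of at least 30% with at least half of replicates also reaching 30%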;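 also: 0% = DMSO neutral control and 100% = excess unlabeled competitor peptide PRC23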
ALR inh = inhibitors of human ALR sulfhydryl oxidase, primary screen, biochemical, H2O2 detection, HRP-luminol luminescence, single point. FAD-linked sulfhydryl oxidase ALR (Homo sapiens), P55789. purified ALR, DTT oxidation. inhibition, % (test concentration not listed). 290,000 compounds, 3.8% hits. AID 485317, 2010;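 active = mean replicate inhibition above about 79%, with every replicate also reaching it, limit read from the data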
Target sequence (P55789 whole entry, looked up): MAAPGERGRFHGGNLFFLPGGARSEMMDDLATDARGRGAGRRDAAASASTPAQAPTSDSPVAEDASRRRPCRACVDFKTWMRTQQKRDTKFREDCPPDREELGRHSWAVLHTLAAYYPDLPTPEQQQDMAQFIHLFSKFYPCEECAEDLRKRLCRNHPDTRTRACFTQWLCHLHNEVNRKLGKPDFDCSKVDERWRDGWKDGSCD
DYRK1A inh = rat Dyrk1A kinase inhibitors, primary screen, biochemical, single point, plate reader. Dual specificity tyrosine-phosphorylation-regulated kinase 1A (Rattus norvegicus), Q63470. ADP-Glo luminescence, NFATc1 peptide. inhibition, % at 12.5 µM. 310,000 compounds, 0.43% hits. AID 504441, 2011; in the data active = inhibition above about 50%;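 also: plate controls were vehicle with enzyme for no effect and no enzyme for full effect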
An asterisk follows results filed as active; u = inconclusive; x = no result shown. Only some compounds are listed: those with a hit (about 4.3% of all), similar ones and a draw of the others.

SMILES	CAL PDZ FP-1	Rtt109 Vps75	CAL PDZ FP-2	ALR inh	DYRK1A inh
COc1ccc(NC(=O)COC(=O)CCCc2c[nH]c3ccccc23)cc1	-2	x	4	85*	-6
COc1cccc(-n2c(=O)c3sccc3n(CC(=O)NCC3CCCO3)c2=O)c1 (centres undefined)	-3	-2	39*	-1	-3
CC(=N\Nc1ccccc1)/C(=N/O)C(=O)Nc1ccccc1	1	7	0	97*	3
CCNC(=S)N(CCc1cccc(C)c1)Cc1cc2cc(OC)c(OC)cc2[nH]c1=O	-1	12	-4	-15	4
Cc1oc(-c2ccc(Cl)cc2)nc1CS(=O)CC(=O)NCCCN1CCN(Cc2ccccc2)CC1 (centres undefined)	-1	3	30	u	-5
CC1(C)CC(=O)C2=C(C1)Nc1ccccc1NC2c1ccc([N+](=O)[O-])cc1 (centres undefined)	-1	-2	-3	98*	-7
C/C(=N\NC(=O)c1c(Cl)cnn1C)c1ccc(NC(=O)c2ccncc2)cc1	-1	4	x	-3	20
COC(=O)c1cc(NCc2cccs2)ccc1N1CCOCC1	0	2	x	100*	5
Cc1ccc(-n2c(O)c(/C=C3/C(c4ccccc4)=Nc4ccccc43)c(=O)[nH]c2=O)cc1	-3	24	-4	98*	49
COc1ccc(Nc2c3c(nc4ccc(C)cc24)CCC3)cc1	0	18	-5	x	0
Oc1c(Br)cc(Br)cc1CNc1ccccn1	0	0	-9	98*	11
COCCn1c(C)cc(C(=O)CSc2ccc(NC(C)=O)cc2)c1C	0	1	-5	98*	3
COc1ccc(C(=O)CCC(C)(C)[N+](=O)[O-])cc1OC	0	-6	33*	-2	x
CC(=O)c1cn(-c2ccc(Cl)cc2)c(=O)[nH]c1=O	x	-4	-4	-10	2
Cc1c(CCC(=O)O)c(=O)oc2c(C)c(OCc3cc4c(cc3Cl)OCO4)ccc12	-4	-8	95*	-1	-2
CC(=O)OCC1(C)CN(c2ccccc2)N(C(C)=O)C1=O (centres undefined)	-2	10	-6	57	-2
COc1cc(/C=N/NS(=O)(=O)c2ccc(C)c([N+](=O)[O-])c2)ccc1O	-1	1	-2	99*	x
CC(=O)Nc1ccc(NC(=O)COC(=O)COc2ccc3ccccc3c2)cc1	0	0	105*	-8	8
Cc1ccc[n+](CC(=O)Nc2ccc(N(C)C)cc2)c1	0	3	-1	100*	3
COC(=O)C(F)(F)Sc1c(C)[nH]c2ccccc12	-2	x	-3	99*	-6
Cc1ccc(NC2CCCN(C(=O)c3ccccn3)C2)cc1C (centres undefined)	0	-5	-4	99*	-4
Cc1ccc(OCCn2cnc3c(N)ncnc32)cc1	0	-7	-3	x	11
O=C(NC(Cc1ccccc1)C(=O)O)/C(=C/c1cccc([N+](=O)[O-])c1)NC(=O)c1cccc(Br)c1 (centres undefined)	-3	2	x	98*	14
Cc1ccccc1C(=O)NC(C(N)=O)P(=O)(OC(C)C)OC(C)C (centres undefined)	0	-5	19	-4	0
O=C(CCCn1c(=S)[nH]c2ccccc2c1=O)NC1CCCCC1	-2	11	-2	79*	-3
SMILES	CAL PDZ FP-1	Rtt109 Vps75	CAL PDZ FP-2	ALR inh	DYRK1A inh
Cc1cccc(Nc2nnc(SCC(=O)Nc3ccc(C(=O)O)cc3)s2)c1	-1	-1	4	94*	-2
CCC(=O)Oc1ccc(NC(=O)c2ccco2)cc1	0	10	0	-13	-3
Cc1cccc2sc(NC(=O)c3ccc(Cl)s3)nc12	0	-11	x	97*	2
O=C(Nc1ccccc1N1CCCC1)c1cccnc1	-1	-14	-1	98*	8
CCCCNC(=O)CC1N=C2c3ccccc3N=C(SCC(=O)Nc3ccc(OC)cc3)N2C1=O (centres undefined)	-3	11	-1	96*	-3
Cc1cc(OCc2ccc(C(=O)NN=C3CCCC3)cc2)ccc1Cl	-3	56*	-2	-9	-3
O=C1CC(N2CCN(c3ccccc3)CC2)C(=O)N1CCc1ccccc1 (centres undefined)	-1	7	x	95*	4
O=S(=O)(c1ccccc1)N1N=C(c2ccccc2)CC1c1ccccc1 (centres undefined)	-1	-6	45*	x	3
CN(C(=O)c1ccc(NC(=O)Cc2ccccc2)cc1)c1ccccc1	2	3	-5	-3	4
CC1CCN(C(=O)COC(=O)Cn2cnc3c2c(=O)n(C)c(=O)n3C)CC1	-1	-1	-3	-26	x
COc1ccc(C)cc1NC(=O)C/C(C)=N/NC(=O)Cc1cccc2ccccc12	1	-3	3	4	2
Cc1cccc(NC(=O)CSc2nc(C)nc3c2c(=O)n(C)c(=O)n3C)c1	0	1	-10	x	-1
CC(=O)N(c1ccc(C)cc1)S(=O)(=O)c1ccc(Cl)cc1	-1	-11	46*	-5	-1
CN(C)c1ccc(N2CN=C3SCC(=O)N3C2)cc1	0	2	-1	99*	-1
COc1ccccc1N1CCN(C(=O)C2CCN(C(=O)c3ccc(C(C)(C)C)cc3)CC2)CC1	-1	3	0	-3	-2
CCOC(=O)C(=O)Nc1nc(-c2ccc3c(c2)CCN3C(=O)C2CC2)c(C)s1	-3	3	2	99*	2
O=C(CCNC(=O)c1ccc(Br)cc1)NNC(=O)C1COc2ccccc2O1 (centres undefined)	1	1	-1	-2	1
CCS(=O)(=O)c1ccc(O)c(NC(=O)NC2CCCCC2)c1	0	-4	-3	x	7
CSCCC(NC(=O)c1ccccc1Cl)C(=O)N(C)CC(=O)Nc1ccc(N2CCOCC2)cc1 (centres undefined)	-2	-5	-16	60	3
CC(=O)N1CCC2(CC1)CC(=O)c1cc(OCC(=O)N3CCOCC3)ccc1O2	-1	-62	-1	4	4
O=C(NCCN1CCCC1=O)C1CCC(=O)N(CCc2ccc(Cl)cc2)C1 (centres undefined)	0	14	-4	-7	1
CCCN(CC(=O)Nc1ccccc1C)C(=O)c1sc2ccccc2c1Cl	0	-6	61*	-2	x
O=C1[C@H]2[C@@H](c3ccc(F)cc3)N3C(=O)N(c4ccc(Br)cc4)C(=O)[C@@]3(Cc3ccccc3)[C@H]2C(=O)N1C1CCCCC1	1	7	-3	0	-4
CCCN1C(=O)c2cc(C(=O)Nc3ccc(OC)cc3OC)ccc2C1Nc1ccc(OC)cc1OC (centres undefined)	-2	12	-7	9	0
C=CCn1c(-c2cc(-c3ccccc3)sc2N)n[nH]c1=S	-1	1	x	93*	3
O=C(Nc1ncnc2sc3c(c12)CCCCC3)c1ccco1	0	-5	5	97*	-3
O=C(O)c1ccc(NC2(C(=O)O)CCCC2)cc1	-1	-7	1	x	1
CCN(CC)CCCNc1nc2cc(OC)c(OC)cc2c2nc(-c3cccnc3)nn12	-3	79*	-14	-4	7
CCn1c(=O)n(CC)c2cc(S(N)(=O)=O)ccc21	-1	3	x	-10	5
